ChEMBL document CHEMBL1145980, “Molecular modeling calculations of HIV-1 reverse transcriptase nonnucleoside inhibitors: correlation of binding energy with biological activity for novel 2-aryl-substituted benzimidazole analogues” (J Med Chem, 2003)

biological target: Human immunodeficiency virus type 1 reverse transcriptase (Human immunodeficiency virus 1, UniProt Q72547); assay: Inhibition of HIV-1 reverse transcriptase.
Method in brief: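 Antiviral activity measured in cells infected with the HIV-1-based vector pNLNgoMI/R-E. The vector expresses the murine cell-surface marker gene hsa from the nef reading frame, so vector-infected cells can be identified by that marker. Results are reported as EC50.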

| Structure (SMILES) | EC50 [nM] |
| --- | --- |
| OCc1cccc2c1nc(-c1c(F)cccc1F)n2Cc1c(F)cccc1F | 50 |
| Nc1cccc2c1nc(-c1c(F)cccc1F)n2Cc1c(F)cccc1F | 530 |
| Fc1cccc(F)c1Cn1c(-c2c(F)cccc2F)nc2c(Br)cccc21 | 370 |
| CNc1cccc2c1nc(-c1c(F)cccc1F)n2Cc1c(F)cccc1F | 2400 |
| CC(=O)N(C)c1cccc2c1nc(-c1c(F)cccc1F)n2Cc1c(F)cccc1F | 40 |
| [N-]=[N+]=NCc1cccc2c1nc(-c1c(F)cccc1F)n2Cc1c(F)cccc1F | 45 |
| N#CCc1cccc2c1nc(-c1c(F)cccc1F)n2Cc1c(F)cccc1F | 60 |
| NCc1cccc2c1nc(-c1c(F)cccc1F)n2Cc1c(F)cccc1F | 1360 |
| CCc1cccc2c1nc(-c1c(F)cccc1F)n2Cc1c(F)cccc1F | 820 |
| COc1cccc2c1nc(-c1c(F)cccc1F)n2Cc1c(F)cccc1F | 80 |
| Fc1cccc(F)c1Cn1c(-c2c(F)cccc2F)nc2c(CCl)cccc21 | 160 |
| CC(=O)Nc1cccc2c1nc(-c1c(F)cccc1F)n2Cc1c(F)cccc1F | 1650 |
| CC(=O)OCc1cccc2c1nc(-c1c(F)cccc1F)n2Cc1c(F)cccc1F | 60 |
| NC(=O)c1cccc2c1nc(-c1c(F)cccc1F)n2Cc1c(F)cccc1F | 370 |
| COc1cccc(F)c1-c1nc2c(N)cccc2n1Cc1c(F)cccc1F | 2710 |
| O=[N+]([O-])c1cccc2c1nc(-c1c(F)cccc1F)n2Cc1c(F)cccc1F | 450 |
| Cc1cccc2c1nc(-c1c(F)cccc1F)n2Cc1ccccc1 | 750 |
| Fc1cccc(F)c1Cn1c(-c2c(F)cccc2F)nc2ccccc21 | 1700 |
| Fc1cccc(F)c1Cn1c(-c2ccccc2)nc2ccccc21 | 6060 |
| Cc1cccc2c1nc(-c1c(F)cccc1F)n2Cc1c(F)cccc1F | 440 |
| O=Cc1cccc2c1nc(-c1c(F)cccc1F)n2Cc1c(F)cccc1F | 100 |
| Fc1cccc(F)c1Cn1c(-c2c(F)cccc2F)nc2c(Cl)cccc21 | 400 |
